# Experimental data gathered from unrelated publications.
# Each line is one published result; the experiments were not run side by side.
SMILES,tested on,test,test system,conditions,measurement,value
N#Cc1ccc(-c2cc(COc3cc(C(F)(F)F)nc4ccccc34)on2)cc1,DND41,"cell growth or viability, MTS",,72 h,IC50,43.7 µM
OC(Cn1cncn1)(Cn1cncn1)c1ccc(F)cc1F,Candida tropicalis,"microbial growth, broth dilution",CGMCC2,48 h,MIC,2 µM
CC(=O)NC[C@H]1CN(c2ccc(N3CCOCC3)c(F)c2)C(=O)O1,Streptococcus agalactiae,microbial growth,,clinical isolate,MIC90,1 µg/mL
CC(=O)N1CCN(c2ccc(OCC3COC(Cn4ccnc4)(c4ccc(Cl)cc4Cl)O3)cc2)CC1 (stereo not shown),Candida tropicalis,"microbial growth, broth dilution",ATCC13803,48 h,MIC,8 µg/mL
CN[C@H](CC(C)C)C(=O)N[C@H]1C(=O)N[C@@H](CC(N)=O)C(=O)N[C@H]2C(=O)N[C@H]3C(=O)N[C@H](C(=O)N[C@H](C(=O)O)c4cc(O)cc(O)c4-c4cc3ccc4O)[C@H](O)c3ccc(c(Cl)c3)Oc3cc2cc(c3O[C@@H]2O[C@H](CO)[C@@H](O)[C@H](O)[C@H]2O[C@H]2C[C@](C)(N)[C@H](O)[C@H](C)O2)Oc2ccc(cc2Cl)[C@H]1O,Streptococcus agalactiae,microbial growth,,clinical isolate,MIC90,0.5 µg/mL
FC(F)(F)c1cc(OCc2cc(-c3ccccc3)no2)c2ccccc2n1,DND41,"cell growth or viability, MTS",,72 h,IC50,65.2 µM
CC(=O)ON=C1C=CC(=C(C#N)c2ccccc2)C=C1,Candida tropicalis,"microbial growth, broth dilution",ATCC13803,48 h,MIC,2 µg/mL
CC[C@H]1OC(=O)[C@H](C)[C@@H](O[C@H]2C[C@@](C)(OC)[C@@H](O)[C@H](C)O2)[C@H](C)[C@@H](O[C@@H]2O[C@H](C)C[C@H](N(C)C)[C@H]2O)[C@](C)(O)C[C@@H](C)/C(=N\OCOCCOC)[C@H](C)[C@@H](O)[C@]1(C)O,Streptococcus agalactiae,microbial growth,,clinical isolate,MIC90,8 µg/mL
O=c1cc(OCc2cc(-c3ccc(Cl)cc3Cl)no2)c2ccccc2o1,DND41,"cell growth or viability, MTS",,72 h,IC50,> 100 µM
N#CC(=C1C=CC(=NOC(=O)OCc2ccccc2)C=C1)c1ccccc1,Candida tropicalis,"microbial killing, broth dilution",ATCC13803,48 h,MFC,256 µg/mL
